# From ChEMBL document CHEMBL2321720, “Development of triarylsulfonamides as novel anti-inflammatory agents” (Bioorg Med Chem Lett, 2013)
# Tests used:
# [1] = Thermodynamic aqueous solubility of the compound in fasted state simulated intestinal fluid after 24 hrs by HPLC analysis; assay type: physicochemical; conditions: read-out: Therm_solubility
# Method in brief: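 Solubility in FaSSIF. The sample was filtered and concentration measured by HPLC/UV.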
# [2] = Apparent permeability from apical to basolateral side of human Caco2 cells; assay type: ADME, cell-based; conditions: Caco-2
# [3] = Apparent permeability from basolateral to apical side of human Caco2 cells; assay type: ADME, cell-based; conditions: Caco-2
# [4] = Cmax in rat at […], po; assay type: ADME, organism-based; design: dose 2.5 mg/kg, route oral; conditions: in vivo
# [5] = Tmax in rat at […], po; assay type: ADME, organism-based; design: dose 2.5 mg/kg, route oral; conditions: in vivo
# [6] = AUC in rat at […], po; assay type: ADME, organism-based; design: dose 2.5 mg/kg, route oral; conditions: plasma
# [7] = Oral bioavailability in rat at […]; assay type: ADME, organism-based; conditions: in vivo
Structure (SMILES),solubility thermodynamic at 24 h [1] [µg/mL],further results
O=S(=O)(Nc1cccc(CO)c1)c1ccc(-c2ccc(F)cc2)cc1Cl,25,
Cc1c(CO)cccc1NS(=O)(=O)c1ccc(-c2ccc(F)cc2)cc1,24,
Cc1c(CO)cccc1NS(=O)(=O)c1ccc(-c2ccc(F)cc2F)cc1,43,
Cc1c(CO)cccc1NS(=O)(=O)c1ccc(-c2ccc(Br)cc2)cc1,12,
Cc1ccc(CO)cc1NS(=O)(=O)c1ccc(-c2ccc(Br)cc2)cc1,47,
O=S(=O)(Nc1cccc(CO)c1Cl)c1ccc(-c2ccc(Br)cc2)cc1,14,
O=S(=O)(Nc1cc(CO)ccc1Cl)c1ccc(-c2ccc(Br)cc2)cc1,11,
O=S(=O)(Nc1ccc(O)c(CO)c1)c1ccc(-c2ccc(Br)cc2)cc1,4,
O=S(=O)(Nc1cc(CO)ccc1O)c1ccc(-c2ccc(Br)cc2)cc1,12,
O=S(=O)(Nc1cc(CO)ccc1O)c1ccc(-c2ccc(F)cc2F)cc1,12,
O=S(=O)(Nc1cccc(CO)c1O)c1ccc(-c2ccc(Br)cc2)cc1,19,
O=S(=O)(Nc1ccc(CO)c(CO)c1)c1ccc(-c2ccc(F)cc2F)cc1,32,
O=S(=O)(Nc1ccc(-c2ccc(Cl)cc2Cl)cc1)c1cccc(CO)c1,40,
O=S(=O)(Nc1cccc(CO)c1)c1ccc(-c2ccccc2)cc1,11,
O=S(=O)(Nc1cccc(CO)c1)c1ccc(-c2ccc(Br)cc2)cc1,22,
Cc1ccc(-c2ccc(S(=O)(=O)Nc3cccc(CO)c3)cc2)cc1,21,
O=S(=O)(Nc1cccc(CO)c1)c1ccc(-c2ccccc2F)cc1,57,
O=S(=O)(Nc1cccc(CO)c1)c1ccc(-c2ccc(F)cc2F)cc1,50,
O=S(=O)(Nc1cccc(CO)c1)c1ccc(-c2ccc(Cl)cc2Cl)cc1,40,Papp A→B [2]: 1.5 ×10⁻⁶ cm/s; Papp B→A [3]: 5.5 ×10⁻⁶ cm/s; Cmax [4]: 30 ng/mL; Tmax [5]: 50 min; AUC [6]: 110 ng·h/mL; bioavailability [7]: 8%
O=S(=O)(Nc1cccc(CO)c1)c1ccc(-c2ccc(Cl)cc2F)cc1,73,
